Assays:
5'-nucleotidase = 5'-nucleotidase (Homo sapiens, UniProt P21589); assay: Inhibition of human CD73 expressed in CHO cells incubated for 60 mins before addition of AMP and further incubated for 60 mins by colorimetric assay; format: cell-based
Method in brief: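 Thawed stable CD73-CHO cells in HEPES pH 7.4 saline buffer with 0.1% glucose, 1500 cells/well. Preincubated 60 min at 37 °C with 16-point 1:3 compound dilutions (final 100–0 or 0.1–0 μM; 10 or 2% DMSO). 25 μM AMP then added, 60 min at 37 °C/5% CO2. Supernatant phosphate measured with PiColorLock Gold. Activity normalized to DMSO and no-cell wells. IC50 from a four-parameter fit.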

[1] = Clearance in Sprague-Dawley rat at 0.25 to 0.5 mg/kg, iv measured up to 24 hrs by LC-MS/MS analysis; format: ADME, organism-based; conditions: in vivo, dose 0.25-0.5 mg/kg
Method in brief: (§1)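 Male SD rats (0.27–0.30 kg), acclimated. Single IV bolus via femoral vein at 0.25 or 0.5 mg/kg in 31.6% DMA/36.8% ethanol/31.6% PEG. Jugular blood at predose, 5, 15, 30 min, 1, 2, 4, 6, 8, 24 h, collected into K2-EDTA; plasma spun at 4 °C, stored −80 °C until analysis.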

[2] = Half life in Sprague-Dawley rat at 0.25 to 0.5 mg/kg, iv measured up to 24 hrs by LC-MS/MS analysis; format: ADME, organism-based; conditions: in vivo, dose 0.25-0.5 mg/kg; method in brief: as §1

5'-nucleotidase, sequence (P21589 whole entry): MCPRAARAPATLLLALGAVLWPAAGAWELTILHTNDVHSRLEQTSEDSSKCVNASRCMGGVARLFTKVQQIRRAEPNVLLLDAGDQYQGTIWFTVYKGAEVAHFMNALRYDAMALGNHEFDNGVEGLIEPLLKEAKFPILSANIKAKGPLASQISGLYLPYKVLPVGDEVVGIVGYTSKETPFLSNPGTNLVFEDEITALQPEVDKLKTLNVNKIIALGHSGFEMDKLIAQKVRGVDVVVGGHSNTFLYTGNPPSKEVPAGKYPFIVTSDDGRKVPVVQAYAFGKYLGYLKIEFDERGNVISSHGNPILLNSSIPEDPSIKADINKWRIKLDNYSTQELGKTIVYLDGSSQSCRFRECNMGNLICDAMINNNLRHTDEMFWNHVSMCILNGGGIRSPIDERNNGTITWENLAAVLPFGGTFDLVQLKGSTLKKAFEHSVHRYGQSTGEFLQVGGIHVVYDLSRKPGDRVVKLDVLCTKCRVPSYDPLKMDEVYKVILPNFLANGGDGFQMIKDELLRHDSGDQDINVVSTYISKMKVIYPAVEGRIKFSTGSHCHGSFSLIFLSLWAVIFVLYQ

| Structure (SMILES) | IC50 (5'-nucleotidase) [nM] | clearance [1] [mL/min/kg] | half-life [2] [h] |
| --- | --- | --- | --- |
| Cn1cc(CNc2nc(Cl)nc3c2ncn3[C@@H]2O[C@H](COCP(=O)(O)O)[C@@H](O)[C@H]2O)cn1 | 201 |  |  |
| O=P(O)(O)COC[C@H]1O[C@@H](n2ncc3c(NC4CCCC4)cc(Cl)nc32)[C@H](O)[C@@H]1O | 4.5 |  |  |
| Cn1cnnc1CNc1nc(Cl)nc2c1ncn2[C@@H]1O[C@H](COCP(=O)(O)O)[C@@H](O)[C@H]1O | 3200 |  |  |
| O=P(O)(O)CCCOC[C@H]1O[C@@H](n2cnc3c(NCc4ccccc4)nc(Cl)nc32)[C@H](O)[C@@H]1O | > 10000 |  |  |
| O=P(O)(O)COC[C@H]1O[C@@H](n2cnc3c(NCC4CCCC4)nc(Cl)nc32)[C@H](O)[C@@H]1O | 124 |  |  |
| O=P(O)(O)COC[C@H]1O[C@@H](n2cnc3c(NC4CCCC4)nc(Cl)nc32)[C@H](O)[C@@H]1O | 26 | 6.17 | 0.97 |
| O=P(O)(O)COC[C@H]1O[C@@H](n2cnc3c(N[C@@H]4CCOC4)nc(Cl)nc32)[C@H](O)[C@@H]1O | 84 |  |  |
| O=C(O)C(OC[C@H]1O[C@@H](n2cnc3c(NCc4ccccc4)nc(Cl)nc32)[C@H](O)[C@@H]1O)C(=O)O | 1000 |  |  |
| O=P(O)(O)COC[C@H]1O[C@@H](n2cnc3c(N4CCOCC4)nc(Cl)nc32)[C@H](O)[C@@H]1O | 148 |  |  |
| O=P(O)(O)COC[C@H]1O[C@@H](n2cnc3c(NC4CCCC4)nc(-c4ccccc4)nc32)[C@H](O)[C@@H]1O | 245 |  |  |
| O=P(O)(O)COC[C@H]1O[C@@H](n2cnc3c(N4CCCC4)nc(Cl)nc32)[C@H](O)[C@@H]1O | 45 |  |  |
| C[C@H](Nc1nc(Cl)nc2c1cnn2[C@@H]1O[C@H](COCP(=O)(O)O)[C@@H](O)[C@H]1O)c1ccccc1 |  | 0.517 | 2.4 |
| C[C@H](Nc1nc(Cl)nc2c1cnn2[C@@H]1O[C@H](COCP(=O)(O)O)[C@@H](O)[C@H]1O)c1ccc(F)cc1 |  | 0.333 | 4.5 |
| C[C@H](Nc1cc(Cl)nc2c1cnn2[C@@H]1O[C@H](COCP(=O)(O)O)[C@@H](O)[C@H]1O)c1ccc(F)cc1 |  | 0.3 | 4 |
| O=P(O)(O)COC[C@H]1O[C@@H](n2cnc3c(NCc4ccccn4)nc(Cl)nc32)[C@H](O)[C@@H]1O | 382 |  |  |
| COc1ccccc1CCNc1nc(Cl)nc2c1ncn2[C@@H]1O[C@H](COCP(=O)(O)O)[C@@H](O)[C@H]1O | 173 |  |  |
| O=P(O)(O)COC[C@H]1O[C@@H](n2cnc3c(NC4CCCC4)cc(Cl)nc32)[C@H](O)[C@@H]1O | 33 |  |  |

| Structure (SMILES) | IC50 (5'-nucleotidase) [nM] | clearance [1] [mL/min/kg] | half-life [2] [h] |
| --- | --- | --- | --- |
| O=P(O)(O)COC[C@H]1O[C@@H](n2cnc3c(NCCc4ccccc4F)nc(Cl)nc32)[C@H](O)[C@@H]1O | 121 |  |  |
| C[C@H](Nc1nc(Cl)nc2c1ncn2[C@@H]1O[C@H](COCP(=O)(O)O)[C@@H](O)[C@H]1O)c1ccccc1 | 65 | 2.33 | 1.2 |
| O=P(O)(O)COC[C@H]1O[C@@H](n2cnc3c(NC4CC4)nc(Cl)nc32)[C@H](O)[C@@H]1O | 588 |  |  |
| O=P(O)(O)COC[C@H]1O[C@@H](n2cnc3c(NCCc4ccccc4)nc(Cl)nc32)[C@H](O)[C@@H]1O | 105 |  |  |
| Cc1ccccc1-c1nc(NC2CCCC2)c2ncn([C@@H]3O[C@H](COCP(=O)(O)O)[C@@H](O)[C@H]3O)c2n1 | 3500 |  |  |
| CN(Cc1ccccc1Cl)c1nc(Cl)nc2c1ncn2[C@@H]1O[C@H](COCP(=O)(O)O)[C@@H](O)[C@H]1O | 46 |  |  |
| COCc1nc(NC2CCCC2)c2ncn([C@@H]3O[C@H](COCP(=O)(O)O)[C@@H](O)[C@H]3O)c2n1 | 118 |  |  |
| O=P(O)(O)COC[C@H]1O[C@@H](n2cnc3c(NCc4ccccc4Cl)nc(Cl)nc32)[C@H](O)[C@@H]1O | 46 |  |  |
| O=P(O)(O)COC[C@H]1O[C@@H](n2cnc3c(NC4CCC4)nc(Cl)nc32)[C@H](O)[C@@H]1O | 83 |  |  |
| O=C(O)C(OC[C@H]1O[C@@H](n2cnc3c(NCc4ccccc4)nc(Cl)nc32)[C@H](O)[C@@H]1O)P(=O)(O)O (stereo partly specified) | 110 |  |  |
| O=P(O)(O)CCOC[C@H]1O[C@@H](n2cnc3c(NCc4ccccc4)nc(Cl)nc32)[C@H](O)[C@@H]1O | > 10000 |  |  |
| C[C@@H](Nc1nc(Cl)nc2c1ncn2[C@@H]1O[C@H](COCP(=O)(O)O)[C@@H](O)[C@H]1O)c1ccccc1 | 156 |  |  |
| O=P(O)(O)OP(=O)(O)OC[C@H]1O[C@@H](n2cnc3c(NCc4ccccc4)nc(Cl)nc32)[C@H](O)[C@@H]1O | 0.4 |  |  |
| O=P(O)(O)COC[C@H]1O[C@@H](n2cnc3c(NCc4ccccc4)nc(Cl)nc32)[C@H](O)[C@@H]1O | 58 |  |  |
| O=P(O)(O)COC[C@H]1O[C@@H](n2cnc3c(NC4CCCC4)nc(COc4ccccc4)nc32)[C@H](O)[C@@H]1O | 13 |  |  |
| O=P(O)(O)COC[C@H]1O[C@@H](n2cnc3c(NC4CCCC4)nc(COC4CCNC4)nc32)[C@H](O)[C@@H]1O (stereo partly specified) | > 10000 |  |  |
| CC(C)Nc1nc(Cl)nc2c1ncn2[C@@H]1O[C@H](COCP(=O)(O)O)[C@@H](O)[C@H]1O | 192 |  |  |

Source: ChEMBL document CHEMBL4765491, “Discovery of Potent and Selective Methylenephosphonic Acid CD73 Inhibitors” (J Med Chem, 2021)
